From the M2OR odorant receptor database

Each compound was assayed against T1, UniProt Q8VF43. Conditions: stereoisomer not certain.
T1 sequence (whole entry): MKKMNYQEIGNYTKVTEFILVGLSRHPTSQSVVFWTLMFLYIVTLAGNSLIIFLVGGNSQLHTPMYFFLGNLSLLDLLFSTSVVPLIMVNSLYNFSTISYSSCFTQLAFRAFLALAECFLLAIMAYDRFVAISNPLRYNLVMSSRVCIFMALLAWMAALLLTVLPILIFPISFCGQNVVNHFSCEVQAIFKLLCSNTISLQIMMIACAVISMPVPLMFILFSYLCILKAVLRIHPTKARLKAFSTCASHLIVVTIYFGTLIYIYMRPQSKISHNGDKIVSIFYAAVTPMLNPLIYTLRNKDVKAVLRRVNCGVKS
Method in brief: (§1)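 Assay methods differ from source to source, frequently being transient luciferase assays in mammalian cell lines. For each receptor–molecule pair, the label responsive (active) applies when the original authors judged the measured signal statistically different from baseline, and non-responsive (inactive) applies otherwise.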

Odorant receptor agonist call, inactive:
OCC=Cc1ccccc1
C1CCOC1
C=CC(=C)CCC=C(C)C
CCSSCC
CCC=CCCC=CC=O
COC(OC)c1ccccc1
Cc1ccc(C(C)C)cc1
C=C(CC)CCCC(C)(C)O
CCN(CC)CC
CC(C)CS
Cc1occc1SSc1ccoc1C
CCc1nccnc1CC
CC1(C)CC(=O)CC(=O)C1
C=C(C)C1CC=C(C)CC1 (stereo unspecified)
COc1nccnc1C(C)C
CC(=O)OCCc1ccccc1
CCCCCCCOC(=O)C(C)C
C=CC(C)=CCC=C(C)CCC=C(C)C
CCCCCC(C)O (stereo unspecified)
CC(=O)OCc1ccc2c(c1)OCO2
CSSCc1ccco1
CCCCCCC(C=O)=Cc1ccccc1
CC(=O)C=CC1=C(C)CCCC1(C)C
CCc1ccc(O)cc1
C=C(C)C1CCC2(C)OC2C1 (stereo unspecified)
CCCCCOC(=O)CCC
CCCCCC(C=O)=Cc1ccccc1
CC(C)CCN
CCCCCC(=Cc1ccccc1)C(OC)OC
CCC=CCCCCC=O
O=C(O)CCCCCCCCC(=O)O
CCc1ccccc1O
C=C(C)C1CCC(C)C(O)C1 (stereo unspecified)

What follows are compounds tested against T2, UniProt Q8VF52. Conditions: stereoisomer not certain.
T2 sequence (whole entry): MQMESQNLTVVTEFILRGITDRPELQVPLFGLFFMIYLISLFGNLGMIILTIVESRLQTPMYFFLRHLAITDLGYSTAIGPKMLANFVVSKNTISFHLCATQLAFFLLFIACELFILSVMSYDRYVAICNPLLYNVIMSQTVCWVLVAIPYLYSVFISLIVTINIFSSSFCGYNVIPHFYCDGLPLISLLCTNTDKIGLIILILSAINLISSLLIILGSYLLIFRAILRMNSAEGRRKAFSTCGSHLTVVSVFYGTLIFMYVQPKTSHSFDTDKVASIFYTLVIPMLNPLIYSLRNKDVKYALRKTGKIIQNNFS
Method in brief: as §1

Odorant receptor agonist call, active:
CC(=O)C=CC1=C(C)CCCC1(C)C
CCCCCC(C=O)=Cc1ccccc1

Odorant receptor agonist call, inactive:
OCC=Cc1ccccc1
C1CCOC1
C=CC(=C)CCC=C(C)C
CCSSCC
CCC=CCCC=CC=O
COC(OC)c1ccccc1
Cc1ccc(C(C)C)cc1
C=C(CC)CCCC(C)(C)O
CCN(CC)CC
CC(C)CS
Cc1occc1SSc1ccoc1C
CCc1nccnc1CC
CC1(C)CC(=O)CC(=O)C1
C=C(C)C1CC=C(C)CC1 (stereo unspecified)
COc1nccnc1C(C)C
CC(=O)OCCc1ccccc1
CCCCCCCOC(=O)C(C)C
C=CC(C)=CCC=C(C)CCC=C(C)C
CCCCCC(C)O (stereo unspecified)
CC(=O)OCc1ccc2c(c1)OCO2
CSSCc1ccco1
CCCCCCC(C=O)=Cc1ccccc1
CCc1ccc(O)cc1
C=C(C)C1CCC2(C)OC2C1 (stereo unspecified)
CCCCCOC(=O)CCC
CC(C)CCN
CCCCCC(=Cc1ccccc1)C(OC)OC
CCC=CCCCCC=O
O=C(O)CCCCCCCCC(=O)O
CCc1ccccc1O
C=C(C)C1CCC(C)C(O)C1 (stereo unspecified)
